About 250 (0.93%) of roughly 27,000 compounds were called active.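 How the source made its calls: active means mutant luminescence inhibited past about 50% while wild type luminescence and mutant growth stay under set limits (limit read from the data); inconclusive means mutant versus wild type luminescence inhibition gap past a set limit; inactive means the rest.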 Only a selection was taken, and actives are over-represented in it overall.
Assay: GCN4-lacZ reporter reduction in eIF2B-epsilon mutant yeast, primary screen, S. cerevisiae, eIF2B-epsilon R284H, Beta-Glo luminescence (AID 688)
Conditions: growth inhibition: measured here: mutant yeast growth, toxicity, concentration not given here; inhibition: stronger effect = higher value, screened at 25 µM (by protocol)
Outline: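 System: Yeast eIF2B-epsilon R284H mutant carrying GCN4–beta-galactosidase fusion | Read-out basis: Percent inhibition, luminescence and growth | Compound: 25 µM single dose | Times: 16 h at 30 °C exposure | Measured by: Luminescence and A595 | Buffer or medium: YPD medium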

Structure (SMILES) | growth inhibition | inhibition
CCn1nnc(NC(=O)c2cc(Cl)c(OC)c(Cl)c2)n1 | 18.5% | 17.4% (inactive)
O=C(NCc1ccc(Cl)c(Cl)c1)c1cccnc1 | -25% | 24.4% (inactive)
COCC(=O)Nc1ccc(Br)cc1 | -9.52% | -24.5% (inactive)
Cc1nc2cc(NC(=O)NCc3ccccc3)ccc2o1 | -9.52% | -14.4% (inactive)
Cc1sc2nc(SCC(N)=O)n(C)c(=O)c2c1C | 6.45% | 20.9% (inactive)
CCN(CC)CCNC(=O)CCCCCn1c(=O)[nH]c2cc(C(=O)OC)ccc2c1=O | 3.33% | 12.9% (inactive)
C/C(=N\NS(=O)(=O)c1ccc(Br)cc1)c1cccs1 | 2.78% | 11% (inactive)
CC(=O)OCc1cc2cc(C)ccc2[nH]c1=O | -2.5% | -23.7% (inactive)
CCOCN(C(=O)Cn1c(C(C)O)nc2ccccc21)c1c(C)cccc1CC (stereo not given) | -7.69% | 20.1% (inactive)
Cc1ccc(S(=O)(=O)c2c(COC(=O)c3cccc(Cl)c3)c(-c3ccccc3)nn2C)cc1 | 12.1% | 35.8% (inactive)
CCC(C(=O)NC1CCCC1)N(C(=O)c1snc(C(N)=O)c1N)c1ccc2c(c1)OCCO2 (stereo not given) | -13.6% | 52.4% (active)
CCOC(=O)c1ccccc1NS(=O)(=O)c1ccc(OC)cc1 | 10.5% | -13% (inactive)
CCCCCCSc1nsc(N)n1 | 5.56% | 30.6% (inactive)
c1csc(-c2nc(-c3ccncc3)no2)c1 | 6.45% | 2.34% (inactive)
Cc1ccc(N2C(=O)CC(Sc3ncn[nH]3)C2=O)cc1 (stereo not given) | 23.8% | -7.91% (inactive)
COc1ccc(Cl)cc1C(=O)Nc1ccc(N(C)C(C)=O)cc1 | 27.8% | 21.8% (inactive)
O=C(CSc1nnc(-c2ccccn2)n1-c1ccccc1)Nc1ccc2c(c1)OCO2 | -57.1% | 55.6% (active)
CCN(CC(=O)NC1CCS(=O)(=O)C1)c1nc(-c2cccnc2)nc2ccccc12 (stereo not given) | -30.9% | 20.1% (inactive)
OCCN1CCOCCOCCN(CCO)CCN(CCO)CC1 | -9.52% | 13.5% (inactive)
CCCSC1=C(C#N)C(c2ccccc2C)C(C(=O)OC)C(=O)N1 (stereo not given) | 12% | -22.6% (inactive)
O=C(CCCn1c(=O)oc2ccccc21)Nc1cccnc1 | -21.7% | 22.3% (inactive)
C/C=C/C(=O)OCC(=O)Nc1ccc(F)cc1Cl | -4.76% | 19.8% (inactive)
CCOC(=O)c1cnc(SCC(=O)NCc2ccco2)nc1N | 5.17% | -10.3% (inactive)
Cc1ccc(-c2nnn(CC(=O)N(CCO)C(C(=O)NC(C)(C)C)c3ccncc3)n2)cc1 (stereo not given) | 14.8% | 23.7% (inactive)
CCOC(=O)CN1C(=O)C(=O)c2cc(C)ccc21 | -4.55% | 21.8% (inactive)

Structure (SMILES) | growth inhibition | inhibition
Cc1cccc(NC(=O)C2CC(=O)OC23CCCC3)c1 (stereo not given) | 11.5% | -11.9% (inactive)
Cc1ccc(NC(=O)N2CCC(c3nc4c(nnn4Cc4c(F)cccc4Cl)c(=O)[nH]3)CC2)cc1 | 6.06% | 14.6% (inactive)
Cc1nn(C)cc1CNC(=O)Nc1ccc(Cl)cc1 | -18.2% | -9.58% (inactive)
Cn1c(SCC(=O)C(C)(C)C)nnc1-c1ccccn1 | 12.8% | 20.3% (inactive)
Cc1ccc(C2=CSC3=NS(=O)(=O)CCN23)cc1C | -2.38% | 1.24% (inactive)
Cc1cccc(C)c1NC(=O)CCCSc1nnc(-c2ccco2)n1-c1ccccc1 | 11.5% | -14.1% (inactive)
Cc1cc(=O)oc(C)c1C(=O)Nc1cnc2ccccc2c1 | -3.7% | 17.1% (inactive)
CCOC(=O)c1cnc(SC)nc1Sc1ccc(Cl)cc1Cl | 5% | 22.2% (inactive)
Cc1nc(NC(=O)CN(C)S(=O)(=O)c2ccc(Cl)cc2)sc1C | 5% | -24.3% (inactive)
COc1ccc(C2C(C(C)=O)=C(O)C(=O)N2Cc2cccnc2)cc1 (stereo not given) |  | -0.66% (inactive)
CC/C(=N\O)C(C)(C)/[N+]([O-])=C/c1ccc(Br)cc1 | 5.26% | 9.15% (inactive)
Cc1nc2c(c(=O)n1Cc1ccco1)c1nc3ccccc3nc1n2Cc1ccccc1 |  | 16.6% (inactive)
CC1(C)Cc2c(sc3nc(SCC(=O)NCc4ccccc4)n(-c4ccccc4)c(=O)c23)CS1 | -11.9% | -11% (inactive)
COCc1[nH][nH]c(=O)c1C=Nc1ccc(F)cc1F | 18.9% | 24.1% (inactive)
CCc1nnc(NC(=O)CSc2nc3ccccc3c(=O)n2CCCOC)s1 | -4.35% | -1.74% (inactive)
CCOc1ccccc1N=C1NC(=O)CS1 |  | -14.3% (inactive)
COc1ccc(-n2nnnc2SCC(=O)Nc2ccccc2)cc1 | -13.6% | 0.65% (inactive)
CCOC(=O)CSc1nccc(N(C)C)c1C#N | 12% | 24.8% (inactive)
N#CCSc1nc2c(c(=O)n1Cc1ccccc1)C1(CCCC1)Cc1ccccc1-2 |  | 9.23% (inactive)
Cc1cc(C)n(-c2c(F)c(F)c(COC(=O)c3ccccc3)c(F)c2F)n1 | 23% | 20.8% (inactive)
O=c1c2ccccc2oc2nc3n(c(=O)c12)CCCS3 | 4% | 24.9% (inactive)
CCCCNC(=O)C1CCCNC1=O (stereo not given) | 26.5% | 22.2% (inactive)
O=C(c1ccc2c(c1)OCO2)N1CCN(C(=O)c2ccco2)CC1 | 16.7% | 35.7% (inactive)
c1ccc(CCc2nc(-c3ccncc3)no2)cc1 | 15.2% | 50.4% (active)
Cc1c(C(=O)CN2CCOCC2)[nH]c2ccccc12 | 18.5% | 16.8% (inactive)

Structure (SMILES) | growth inhibition | inhibition
CC(C)COC(=O)c1ccc(NC(=O)C2C3C=CC(C3)C2C(=O)O)cc1 (stereo not given) | 20.7% | 15.8% (inactive)
COC(=O)C1=C(C(=O)OC)C2(OC1c1ccc(Br)cc1)C(=O)c1ccccc1C2=O (stereo not given) | -26.3% | -2.75% (inactive)
CCSC1(SCC)N=C(N)C2(C#N)C(c3ccccc3)NC(C)=CC12C#N (stereo not given) | -8.11% | -35% (inactive)
O=C(Nc1ccc(S(=O)(=O)N2CCCC2)cc1Cl)C1=COCCO1 | -13.8% | 17.1% (inactive)
Cc1ccnc(NC(=O)c2ccc(NC(=O)c3ccco3)cc2)c1 | -8.33% | 8.24% (inactive)
Cc1cc(N2CCN(S(=O)(=O)c3ccc(C)c(C)c3)CC2)c2ccccc2n1 | 3.23% | 10.4% (inactive)
O=C(CN1C(=O)CC(c2ccccc2)=Nc2ccccc21)NC1CCCCC1 | -28.6% | 18.7% (inactive)
CCc1c(-c2ccccc2)nc(N)c(C#N)c1-c1cccs1 | -19.1% | 15.9% (inactive)
CCCNC(=O)N1CCN(C(=O)NCCC)CC1 | 5.13% | 3.89% (inactive)
C/C=C/C(=O)Nc1nnc(C(C)C)s1 |  | 1.35% (inactive)
CCCOc1cc(C)c(S(=O)(=O)n2nnc3ccccc32)cc1C | 12.9% | 11.9% (inactive)
CCOn1c(SC(C)C)nc2ccccc2c1=O |  | 10.3% (inactive)
COC(=O)C1=C(C)NC(=O)NC1/C=C/c1ccccc1 (stereo not given) | -4.55% | 22.3% (inactive)
CCOC(=O)CSc1nncc2ccc(OC)c(OC)c12 |  | 50.1% (active)
O=C(O)CSc1nccn1-c1cccc(Cl)c1 | -14.3% | -8.74% (inactive)
CC(C)C(NC(=O)c1ccc(Cl)cc1)C(=O)O (stereo not given) | 16.2% | 27.4% (inactive)
CCOc1ccccc1NC(=O)C1CCCN(C(=O)Nc2ccccc2)C1 (stereo not given) | -12.5% | 25.3% (inactive)
CC(C)CC(N=C1NC(C)(C)Cc2ccccc21)C(=O)O (stereo not given) | 21.1% | 6.22% (inactive)
O=C(NCC(=O)N(Cc1cccs1)C(C(=O)NC1CCCCC1)c1ccco1)c1cccs1 (stereo not given) | -12.9% | 9.07% (inactive)
O=C(NCc1ccccn1)c1cc(-c2ccccc2Cl)on1 | 9.09% | 8.32% (inactive)
COc1ccc(OC)c(-n2nnnc2SCC(=O)Nc2cc(C)ccc2OC)c1 | -24.1% | 30.4% (inactive)
Cc1cccc(N2C(=O)c3cccnc3C2=O)c1 | -42.9% | 27.9% (inactive)
CCOC(=O)C1=C(CSc2nnnn2C)N(C)C(=O)NC1c1ccccc1 (stereo not given) | -2.7% | 19.9% (inactive)
COc1ccc(C2=NO[C@@H]3C(=O)N(Cc4ccccc4)C(=O)[C@H]23)cc1OC | 14.3% | 7.78% (inactive)
Cc1ccc(C2(C(F)(F)F)N=C3Sc4cc(C)cc(C)c4N3C(=O)N2)cc1 (stereo not given) | -4.76% | 31.4% (inactive)

Structure (SMILES) | growth inhibition | inhibition
CNC(=S)N1N=C(c2ccccc2)CC1c1ccc(Br)cc1 (stereo not given) | -12.5% | 17.7% (inactive)
c1ccc(-n2ncc3c2ncn2c(C4CCCCC4)nnc32)cc1 |  | 16.1% (inactive)
CC(=O)NC(C)(C)C1CC=C(C)/C(=N\O)C1 (stereo not given) | -23.8% | -13.5% (inactive)
CC1=C(C(=O)Nc2ccccc2)C(c2ccco2)C(C#N)=C(SCC(N)=O)N1 (stereo not given) | -15% | 11.1% (inactive)
CC(CO)N1CCS(=O)(=O)CC1 (stereo not given) | 15% | 18.1% (inactive)
CCN(CC)CCCN1C(=O)C(=O)/C(=C(/O)c2c(C)nc3ccccn23)C1c1ccc(C)o1 (stereo not given) | 3.45% | 7.68% (inactive)
CCn1nccc1C(=O)Nc1ccc(Cl)c(Cl)c1 | -8.33% | 37.2% (inactive)
O=P(O)(CP(=O)(c1ccccc1)c1ccccc1)c1ccccc1 | 3.57% | -14.4% (inactive)
CCC(C(=O)NCc1ccc(OC)cc1)n1nc(C)n2c(cc3occc32)c1=O (stereo not given) | -9.52% | 47% (inactive)
Cc1[nH][nH]c(=O)c1N=Nc1ccccc1 | 8.33% | 28.6% (inactive)
Cc1nn(C(C)CC(=O)O)c(C)c1C (stereo not given) |  | 18.6% (inactive)
O=c1[nH]c2c(c(=O)n1Cc1ccccc1)CCC2 | 10.8% | 17.1% (inactive)
Cc1ccc(-n2c(SCC(=O)Nc3ccc4c(c3)OCO4)nnc2-c2ccoc2C)cc1 |  | -19.2% (inactive)
N=c1c2c3c(sc2ncn1CCCN1CCOCC1)CCCCC3 | 3.7% | 23% (inactive)
CCCCNC(=O)CCNC(=O)c1ccc(C(C)(C)C)cc1 | 22.6% | 20.7% (inactive)
C[C@H](NC(=O)OC(C)(C)C)c1nnc(SCC(=O)Nc2ccc(Br)cc2)o1 | -11.1% | 14.5% (inactive)
COc1ccc(CNCCCO)cc1OC | 8.33% | -1.06% (inactive)
CC1(C)CC(=O)C=C(NCCCNC2CCCCC2)C1 | 8.06% | 53.4% (active)
CCNC(=O)CN(c1ccc(C)cc1)S(=O)(=O)c1ccc(SC)cc1 | 13.8% | -15% (inactive)
O=C(CSc1nnc(-c2cccnc2)n1CCc1ccccc1)NCc1ccccc1 |  | -28.6% (inactive)
CCOC(=O)NC(C(F)(F)F)(C(F)(F)F)P(=O)(c1ccccc1)c1ccccc1 | -5.56% | -15.8% (inactive)
Cc1c(Nc2nc3ccccc3nc2NS(=O)(=O)c2cccs2)c(=O)n(-c2ccccc2)n1C | 5% | -33.1% (inactive)
COc1ccc(S(=O)(=O)N2CCCC(C(=O)N3CCN(C)CC3)C2)cc1C (stereo not given) | 6.9% | -4.21% (inactive)
